Data as given in ChEMBL document CHEMBL5058577, “EUbOPEN Chemogenomics Library 2 (Multiplex)” (2022).

System: HEK-293T
Assay: Multiplex assay against HEK293T
Type: toxicity, cell-based
Conditions: human
How it was run: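 Compound was added to live cells that had been stained at seeding with Hoechst33342, BioTracker Green Microtubule Cytoskeleton Dye, MitoTracker Red and Annexin V Alexa Fluor 680, and imaging followed on a CQ1 microscope at 37°C and 5% CO2. CellPathfinder machine-learning gating divided cells into Hoechst high-intensity objects or normal cells, normal cells into healthy, pyknosed or fragmented nuclei, and pyknosed cells into mitotic or apoptotic. Tubulin, mitochondrial-mass and membrane-permeability phenotypes are per cents of healthy-nucleus cells.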

[1] = 12 h, 1 µM, compound concentration 1 uM, replicate 1
[2] = 12 h, 1 µM, compound concentration 1 uM, replicate 2
[3] = 12 h, 10 µM, compound concentration 10 uM, replicate 1
[4] = 12 h, 10 µM, compound concentration 10 uM, replicate 2
[5] = 24 h, 1 µM, compound concentration 1 uM, replicate 1
[6] = 24 h, 1 µM, compound concentration 1 uM, replicate 2
[7] = 24 h, 10 µM, compound concentration 10 uM, replicate 1
[8] = 24 h, 10 µM, compound concentration 10 uM, replicate 2
[9] = 48 h, 1 µM, compound concentration 1 uM, replicate 1
[10] = 48 h, 1 µM, compound concentration 1 uM, replicate 2
[11] = 48 h, 10 µM, compound concentration 10 uM, replicate 1
[12] = 48 h, 10 µM, compound concentration 10 uM, replicate 2

## Cc1cc(NC(=O)NCCN2CCC(O)(Cc3ccccc3)CC2)c2ccccc2n1 [PALOSURAN]
[1]
  Population Apoptotic (%): 36%
  Population Fragmented Nuclei (%): 7%
  Population Healthy Nuclei (%): 77%
  Population Hoechst High Intensity Objects (%): 6%
  Population Membrane Permeable-Phenotype (%): 0%
  Population Mitochondria Different-Phenotype (%): 42%
  Population Mitotic Cells (%): 63%
  Population Normal (%): 93%
  Population Pyknosed Nuclei (%): 14%
  Population Tubulin-Different-Phenotype (%): 25%
  Total Cell Count: 373
[2]
  Population Apoptotic (%): 48%
  Population Fragmented Nuclei (%): 9%
  Population Healthy Nuclei (%): 81%
  Population Hoechst High Intensity Objects (%): 9%
  Population Mitochondria Different-Phenotype (%): 57%
  Population Mitotic Cells (%): 52%
  Population Normal (%): 90%
  Population Pyknosed Nuclei (%): 8%
  Population Tubulin-Different-Phenotype (%): 26%
  Total Cell Count: 326
[3]
  Population Apoptotic (%): 38%
  Population Fragmented Nuclei (%): 5%
  Population Healthy Nuclei (%): 81%
  Population Hoechst High Intensity Objects (%): 8%
  Population Membrane Permeable-Phenotype (%): 0%
  Population Mitochondria Different-Phenotype (%): 53%
  Population Mitotic Cells (%): 61%
  Population Normal (%): 91%
  Population Pyknosed Nuclei (%): 12%
  Population Tubulin-Different-Phenotype (%): 41%
  Total Cell Count: 461
[4]
  Population Apoptotic (%): 61%
  Population Healthy Nuclei (%): 75%
  Population Mitochondria Different-Phenotype (%): 76%
  Population Mitotic Cells (%): 38%
  Population Pyknosed Nuclei (%): 18%
  Population Tubulin-Different-Phenotype (%): 42%
  Total Cell Count: 346
[5]
  Population Apoptotic (%): 17%
  Population Fragmented Nuclei (%): 9%
  Population Healthy Nuclei (%): 78%
  Population Hoechst High Intensity Objects (%): 6%
  Population Membrane Permeable-Phenotype (%): 0%
  Population Mitochondria Different-Phenotype (%): 24%
  Population Mitotic Cells (%): 82%
  Population Normal (%): 93%
  Population Pyknosed Nuclei (%): 11%
  Population Tubulin-Different-Phenotype (%): 19%
  Total Cell Count: 511
[6]
  Population Apoptotic (%): 46%
  Population Fragmented Nuclei (%): 10%
  Population Healthy Nuclei (%): 76%
  Population Hoechst High Intensity Objects (%): 4%
  Population Mitochondria Different-Phenotype (%): 45%
  Population Mitotic Cells (%): 53%
  Population Normal (%): 95%
  Population Pyknosed Nuclei (%): 13%
  Population Tubulin-Different-Phenotype (%): 14%
  Total Cell Count: 343
[7]
  Population Apoptotic (%): 35%
  Population Fragmented Nuclei (%): 8%
  Population Healthy Nuclei (%): 79%
  Population Hoechst High Intensity Objects (%): 4%
  Population Membrane Permeable-Phenotype (%): 0%
  Population Mitochondria Different-Phenotype (%): 43%
  Population Mitotic Cells (%): 64%
  Population Normal (%): 95%
  Population Pyknosed Nuclei (%): 11%
  Population Tubulin-Different-Phenotype (%): 32%
  Total Cell Count: 598
[8]
  Population Apoptotic (%): 51%
  Population Fragmented Nuclei (%): 7%
  Population Healthy Nuclei (%): 83%
  Population Hoechst High Intensity Objects (%): 6%
  Population Mitochondria Different-Phenotype (%): 64%
  Population Mitotic Cells (%): 48%
  Population Normal (%): 93%
  Population Pyknosed Nuclei (%): 9%
  Population Tubulin-Different-Phenotype (%): 26%
  Total Cell Count: 396
[9]
  Population Apoptotic (%): 19%
  Population Fragmented Nuclei (%): 15%
  Population Healthy Nuclei (%): 79%
  Population Hoechst High Intensity Objects (%): 3%
  Population Membrane Permeable-Phenotype (%): 1%
  Population Mitochondria Different-Phenotype (%): 16%
  Population Mitotic Cells (%): 80%
  Population Normal (%): 96%
  Population Pyknosed Nuclei (%): 5%
  Population Tubulin-Different-Phenotype (%): 12%
  Total Cell Count: 938
[10]
  Population Apoptotic (%): 32%
  Population Fragmented Nuclei (%): 13%
  Population Healthy Nuclei (%): 81%
  Population Membrane Permeable-Phenotype (%): 0%
  Population Mitochondria Different-Phenotype (%): 24%
  Population Mitotic Cells (%): 67%
  Population Tubulin-Different-Phenotype (%): 15%
  Total Cell Count: 552
[11]
  Population Apoptotic (%): 29%
  Population Fragmented Nuclei (%): 15%
  Population Healthy Nuclei (%): 75%
  Population Hoechst High Intensity Objects (%): 5%
  Population Membrane Permeable-Phenotype (%): 0%
  Population Mitochondria Different-Phenotype (%): 34%
  Population Mitotic Cells (%): 70%
  Population Normal (%): 94%
  Population Pyknosed Nuclei (%): 8%
  Population Tubulin-Different-Phenotype (%): 17%
  Total Cell Count: 874
[12]
  Population Apoptotic (%): 41%
  Population Fragmented Nuclei (%): 9%
  Population Healthy Nuclei (%): 84%
  Population Hoechst High Intensity Objects (%): 4%
  Population Mitochondria Different-Phenotype (%): 42%
  Population Mitotic Cells (%): 58%
  Population Normal (%): 95%
  Population Pyknosed Nuclei (%): 6%
  Population Tubulin-Different-Phenotype (%): 19%
  Total Cell Count: 570
